Laboratory results taken from ChEMBL document CHEMBL1122306, “2-(Hydroxyphenyl)indoles: a new class of mammary tumor inhibiting compounds” (1983).
Several values for one entry are separate records, joined by “and”; a condition that tells them apart may be missing. Identical values can stand only once. Each block holds one compound with its values, some of them ahead of it.

What was measured:
[1] = biological target: T1, Estrogen receptor (Mus musculus) (UniProt O08537+P19785); assay: Percent inhibition in anti-uterotrophic assay in mice at 0.2 ug; assay type: functional; conditions: in the assay text read “at 5 ug” for “at 0.2 ug”
Outline: (§1)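 Mice dosed sc on 3 consecutive days (dose per animal), together with […] estrone per animal per day. Uterus dry weight (mg)/body weight (g) × 100 was taken 24 h after the last injection, as mean ± SD of 10 animals. Significance by Wilcoxon–Mann–Whitney U test.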

[2] = biological target: T1, Estrogen receptor (Mus musculus); assay: Percent inhibition in anti-uterotrophic assay in mice at 0.04 ug; assay type: functional; conditions: in the assay text read “at 1 ug” for “at 0.04 ug”; outline: as §1
[3] = biological target: T1, Estrogen receptor (Mus musculus); assay: Percent inhibition in anti-uterotrophic assay in mice at 25 ug; assay type: functional; outline: as §1
[4] = biological target: T1, Estrogen receptor (Mus musculus); assay: Percent inhibition in anti-uterotrophic assay in mice at 5 ug; assay type: functional; outline: as §1
[5] = biological target: T1, Estrogen receptor (Mus musculus); assay: Estrogenic activity in mouse uterotrophic assay at 125 ug as uterus dry weight (mg)/body weight (g) *100; assay type: functional, tissue-based
Outline: (§2)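 Mouse uterotrophic test with the compound alone given sc on 3 consecutive days (dose per animal). Uterus dry weight (mg)/body weight (g) × 100 was measured 24 h after the last injection, as mean ± SD of 10 animals. Significance by Wilcoxon–Mann–Whitney U test.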

[6] = biological target: T1, Estrogen receptor (Mus musculus); assay: Estrogenic activity in mouse uterotrophic assay at 25 ug as uterus dry weight (mg)/body weight (g) *100; assay type: functional, tissue-based; outline: as §2
[7] = biological target: T1, Estrogen receptor (Mus musculus); assay: Estrogenic activity in mouse uterotrophic assay at 5 ug as uterus dry weight (mg)/body weight (g) *100; assay type: functional, tissue-based; outline: as §2
[8] = biological target: T1, Estrogen receptor (Mus musculus); assay: Anti-estrogenic activity in mouse uterotrophic assay at 25 ug as uterus dry weight (mg)/body weight (g) *100; assay type: functional, tissue-based; outline: as §1
[9] = biological target: T1, Estrogen receptor (Mus musculus); assay: Anti-estrogenic activity in mouse uterotrophic assay at 5 ug as uterus dry weight (mg)/body weight (g) *100; assay type: functional, tissue-based; outline: as §1
[10] = biological target: T1, Estrogen receptor (Mus musculus); assay: Estrogenic activity in mouse uterotrophic assay at 0.04 ug as uterus dry weight (mg)/body weight (g) *100; assay type: functional, tissue-based; outline: as §2
[11] = biological target: T1, Estrogen receptor (Mus musculus); assay: Estrogenic activity in mouse uterotrophic assay at 0.2 ug as uterus dry weight (mg)/body weight (g) *100; assay type: functional, tissue-based; outline: as §2
[12] = biological target: T1, Estrogen receptor (Mus musculus); assay: Estrogenic activity in mouse uterotrophic assay at 1 ug as uterus dry weight (mg)/body weight (g) *100; assay type: functional, tissue-based; outline: as §2
[13] = biological target: T1, Estrogen receptor (Mus musculus); assay: Anti-estrogenic activity in mouse uterotrophic assay at 0.04 ug as uterus dry weight (mg)/body weight (g) *100; assay type: functional, tissue-based; conditions: in the assay text read “at 1 ug” for “at 0.04 ug”; outline: as §1
[14] = biological target: T1, Estrogen receptor (Mus musculus); assay: Anti-estrogenic activity in mouse uterotrophic assay at 0.2 ug as uterus dry weight (mg)/body weight (g) *100; assay type: functional, tissue-based; conditions: in the assay text read “at 5 ug” for “at 0.2 ug”; outline: as §1
[15] = biological target: T1, Estrogen receptor (Mus musculus); assay: Anti-estrogenic activity in mouse uterotrophic assay at 1 ug as uterus dry weight (mg)/body weight (g) *100; assay type: functional, tissue-based; outline: as §1
MDA-MB-231 [16] = assay: Inhibition of [3H]thymidine incorporation into hormone independent MDA-MB 231 human breast cancer cells at 5x10E-6M; assay type: functional
Outline: (§3)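 MDA-MB 231 cells grown in McCoy 5a with 10% newborn calf serum and gentamycin. Replicate plates were switched to 5% serum 1 h before the run. Compounds were added in Me2SO (final 0.1%). Read-out was [3H]thymidine incorporation into TCA-precipitable material.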

MDA-MB-231 [17] = assay: Inhibition of [3H]thymidine incorporation into hormone independent MDA-MB 231 human breast cancer cells at 1x10E-5 M; assay type: functional; outline: as §3
MDA-MB-231 [18] = assay: (§4) Inhibition of [3H]thymidine incorporation into hormone independent MDA-MB 231 human breast cancer cells at 1x10E-6M; assay type: functional; outline: as §3
MDA-MB-231 [19] = assay: (§5) Inhibition of [3H]thymidine incorporation into hormone independent MDA-MB 231 human breast cancer cells at 2x10E-6M; assay type: functional; outline: as §3
MDA-MB-231 [20] = assay: Inhibition of [3H]-thymidine incorporation into hormone independent MDA-MB 231 human breast cancer cells at 5x10E-6M; assay type: functional; outline: as §3
MDA-MB-231 [21] = assay: Inhibition of [3H]thymidine incorporation into hormone independent MDA-MB 231 human breast cancer cells at 1*10^-5 M; assay type: functional; outline: as §3
MDA-MB-231 [22] = assay: as §4; assay type: functional; outline: as §3; remark: listed apart in the source
Rattus norvegicus [23] = assay: Initial DMBA-induced hormone dependent mammary carcinoma tumors in rats at 18 mg/kg; assay type: functional
Outline: (§6)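 Sprague-Dawley rats bearing established DMBA-induced mammary carcinomas that arose 5–10 weeks after DMBA. Dosed sc as one daily dose Monday to Thursday and a double dose on Friday. Controls got vehicle alone. Tumor area was followed over treatment.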

Rattus norvegicus [24] = assay: New tumor development in DMBA-induced hormone dependent mammary carcinoma in rats at 18 mg/kg; assay type: functional; outline: as §6
Rattus norvegicus [25] = assay: New tumor development in DMBA-induced hormone dependent mammary carcinoma in rats at 6 mg/kg; assay type: functional; outline: as §6
Rattus norvegicus [26] = assay: Partial remission in DMBA-induced hormone dependent mammary carcinoma tumor bearing rats at 2 mg/kg in 9 animals; assay type: functional; outline: as §6
Rattus norvegicus [27] = assay: Percent complete remission of DMBA-induced hormone dependent mammary carcinoma in rats at 2 mg/kg in 9 animals; assay type: functional; outline: as §6
Rattus norvegicus [28] = assay: Initial DMBA-induced hormone dependent mammary carcinoma tumors in rats at 2 mg/kg; assay type: functional; outline: as §6
Rattus norvegicus [29] = assay: Initial DMBA-induced hormone dependent mammary carcinoma tumors in rats at 6 mg/kg; assay type: functional; outline: as §6
Rattus norvegicus [30] = assay: Progressive DMBA-induced hormone dependent mammary carcinoma tumors in rats at 2 mg/kg in 9 animals; assay type: functional; outline: as §6
Rattus norvegicus [31] = assay: Change in body weight of DMBA-induced hormone dependent mammary carcinoma tumor bearing rats at 2 mg/kg after 7 day therapy in 9 animals; assay type: functional
[32] = biological target: T1, Estrogen receptor (Mus musculus); assay: Percent inhibition in anti-uterotrophic assay in mice at 1 ug; assay type: functional; outline: as §1
MDA-MB-231 [33] = assay: as §5; assay type: functional; outline: as §3; remark: listed apart in the source
Rattus norvegicus [34] = assay: New tumor development in DMBA-induced hormone dependent mammary carcinoma in rats at 2 mg/kg; assay type: functional; outline: as §6
MDA-MB-231 [35] = assay: Growth inhibition of hormone independent MDA-MB 231 human breast cancer cells at 5x10E-6M
MDA-MB-231 [36] = assay: Growth inhibition of hormone independent MDA-MB 231 human breast cancer cells at 1x10E-5 M
Rattus norvegicus [37] = assay: Static unchanged DMBA-induced hormone dependent mammary carcinoma tumors in rats at 2 mg/kg in 9 animals; assay type: functional; outline: as §6
Rattus norvegicus [38] = assay: Change in tumor area DMBA-induced hormone dependent mammary carcinoma tumor bearing rats at 2 mg/kg after 28 day therapy in 9 animals
[39] = biological target: T1, Estrogen receptor (Mus musculus); assay: Percent inhibition in anti-uterotrophic assay in mice at 125 ug; assay type: functional; outline: as §1
[40] = biological target: T1, Estrogen receptor (Mus musculus); assay: Percent inhibition in anti-uterotrophic assay in mice at 625 ug; assay type: functional; outline: as §1
[41] = biological target: T1, Estrogen receptor (Mus musculus); assay: Estrogenic activity in mouse uterotrophic assay at 625 ug as uterus dry weight (mg)/body weight (g) *100; assay type: functional, tissue-based; outline: as §2
[42] = biological target: T1, Estrogen receptor (Mus musculus); assay: Anti-estrogenic activity in mouse uterotrophic assay at 125 ug as uterus dry weight (mg)/body weight (g) *100; assay type: functional, tissue-based; outline: as §1
[43] = biological target: T1, Estrogen receptor (Mus musculus); assay: Anti-estrogenic activity in mouse uterotrophic assay at 625 ug as uterus dry weight (mg)/body weight (g) *100; assay type: functional, tissue-based; outline: as §1
Rattus norvegicus [44] = assay: Change in tumor area DMBA-induced hormone dependent mammary carcinoma tumor bearing rats at 2 mg/kg after 7 day therapy in 9 animals; assay type: functional; conditions: in the assay text read “28 day” for “7 day”; outline: as §6

T1 sequence (O08537 whole entry, looked up): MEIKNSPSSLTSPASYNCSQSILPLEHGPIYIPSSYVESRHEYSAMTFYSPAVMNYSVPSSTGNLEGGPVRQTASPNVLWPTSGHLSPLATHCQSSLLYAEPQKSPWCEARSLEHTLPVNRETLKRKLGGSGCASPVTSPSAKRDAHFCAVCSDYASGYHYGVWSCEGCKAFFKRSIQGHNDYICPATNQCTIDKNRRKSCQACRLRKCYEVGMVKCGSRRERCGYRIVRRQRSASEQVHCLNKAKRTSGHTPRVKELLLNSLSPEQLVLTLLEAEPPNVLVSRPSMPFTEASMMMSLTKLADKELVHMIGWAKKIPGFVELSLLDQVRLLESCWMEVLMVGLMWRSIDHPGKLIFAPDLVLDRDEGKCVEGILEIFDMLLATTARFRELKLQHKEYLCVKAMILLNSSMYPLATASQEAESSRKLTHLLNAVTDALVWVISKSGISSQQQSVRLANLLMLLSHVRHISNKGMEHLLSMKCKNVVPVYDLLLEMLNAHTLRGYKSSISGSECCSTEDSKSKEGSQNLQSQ
T1 sequence (P19785 whole entry, looked up): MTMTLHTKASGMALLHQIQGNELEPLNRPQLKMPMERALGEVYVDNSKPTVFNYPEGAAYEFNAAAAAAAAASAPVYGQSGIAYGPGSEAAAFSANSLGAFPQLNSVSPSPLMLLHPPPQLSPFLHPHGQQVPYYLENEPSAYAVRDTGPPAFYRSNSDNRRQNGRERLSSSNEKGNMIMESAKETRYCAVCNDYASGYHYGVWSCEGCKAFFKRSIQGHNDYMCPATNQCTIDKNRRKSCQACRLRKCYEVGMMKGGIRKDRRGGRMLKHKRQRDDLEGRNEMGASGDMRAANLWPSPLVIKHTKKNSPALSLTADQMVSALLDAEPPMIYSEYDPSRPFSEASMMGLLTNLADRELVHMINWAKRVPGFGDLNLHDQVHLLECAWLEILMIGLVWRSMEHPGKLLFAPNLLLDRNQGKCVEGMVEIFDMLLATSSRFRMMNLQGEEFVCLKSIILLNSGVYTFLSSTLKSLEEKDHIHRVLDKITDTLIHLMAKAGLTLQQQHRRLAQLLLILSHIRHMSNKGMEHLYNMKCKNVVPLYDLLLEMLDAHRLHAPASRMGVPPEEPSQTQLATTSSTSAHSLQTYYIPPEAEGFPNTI

inhibition [1]: 2%
inhibition [2]: -7%
inhibition [3]: 25%
inhibition [4]: 2%
inhibition [32]: -7%
Structure (SMILES): CCn1c(-c2c(Cl)cc(O)cc2Cl)cc2c(Cl)cc(O)cc21
Effect [5]: 40.6
Effect [6]: 45.8
Effect [7]: 22.2
Effect [8]: 39.3
Effect [9]: 46.3
Effect [10]: 19.8
Effect [11]: 21.7
Effect [12]: 21.5
Effect [13]: 48.7
Effect [14]: 46.3
Effect [15]: 48.7
T/C (MDA-MB-231 [16]): 14%
[3H]thymidine incorporation (MDA-MB-231 [16]): 5.8 cpm/dish x10E3
Cell no./dish x10E3 (MDA-MB-231 [17]): 6.6 cpm/dish x10E3
Cell no./dish x10E5 (MDA-MB-231 [17]): 2.71
Cell no./dish x10E3 (MDA-MB-231 [18]): 40.2 cpm/dish x10E3
Cell no./dish x10E5 (MDA-MB-231 [18]): 11.35
T/C (MDA-MB-231 [18]): 106%
Cell no./dish x10E3 (MDA-MB-231 [19]): 36.2 cpm/dish x10E3
Cell no./dish x10E5 (MDA-MB-231 [19]): 9.38
T/C (MDA-MB-231 [19]): 88%
Cell no./dish x10E5 (MDA-MB-231 [20]): 5.44
T/C (MDA-MB-231 [21]): 16%
T/C (MDA-MB-231 [22]): 98%
No. of tumors (Rattus norvegicus [23]): 20
New tumors (Rattus norvegicus [24]): 5
New tumors (Rattus norvegicus [25]): 4
Partial remission (Rattus norvegicus [26]; 2 mg/kg): 14% and 15% and 24%
Complete remission (Rattus norvegicus [27]; 2 mg/kg): 43% and 62% and 56%
No. of tumors (Rattus norvegicus [28]): 22
No. of tumors (Rattus norvegicus [29]): 22
Progressive tumors (Rattus norvegicus [30]; 2 mg/kg): 24% and 15% and 16%
Change (Rattus norvegicus [31]; 2 mg/kg): 2% and 1% and 0%
T/C (MDA-MB-231 [33]): 88%
New tumors (Rattus norvegicus [34]): 15
T/C (MDA-MB-231 [35]): 51%
T/C (MDA-MB-231 [36]): 25%

Structure (SMILES): CCCn1c(-c2c(Cl)cc(O)cc2Cl)cc2c(Cl)cc(O)cc21
New tumors (Rattus norvegicus [25]): 9
Partial remission (Rattus norvegicus [26]): 19%
Complete remission (Rattus norvegicus [27]): 8%
No. of tumors (Rattus norvegicus [29]): 17
Static remission (Rattus norvegicus [37]): 50%
Progressive tumors (Rattus norvegicus [30]): 23%
Change (Rattus norvegicus [31]): 0%
Change (Rattus norvegicus [38]): 57%

inhibition [39]: 30%
inhibition [3]: 14%
inhibition [4]: 5%
inhibition [40]: 24%
inhibition [32]: -6%
Structure (SMILES): Cn1c(-c2c(Cl)cc(O)cc2Cl)cc2c(Cl)cc(O)cc21
Effect [5]: 34.4
Effect [6]: 26
Effect [7]: 18.2
Effect [41]: 40.1
Effect [42]: 37.7
Effect [8]: 42.7
Effect [9]: 45.4
Effect [43]: 39.6
Effect [12]: 16
Effect [15]: 48.5
Cell no./dish x10E3 (MDA-MB-231 [17]): 2.2 cpm/dish x10E3
Cell no./dish x10E5 (MDA-MB-231 [17]): 4.12
Cell no./dish x10E3 (MDA-MB-231 [18]): 36.4 cpm/dish x10E3
Cell no./dish x10E5 (MDA-MB-231 [18]): 10.12
T/C (MDA-MB-231 [18]): 95%
T/C (MDA-MB-231 [21]): 5%
T/C (MDA-MB-231 [22]): 88%
New tumors (Rattus norvegicus [25]): 24
Partial remission (Rattus norvegicus [26]): 28%
Complete remission (Rattus norvegicus [27]): 19%
No. of tumors (Rattus norvegicus [29]): 19
Static remission (Rattus norvegicus [37]): 25%
Progressive tumors (Rattus norvegicus [30]): 28%
Change (Rattus norvegicus [31]): -2%
Change (Rattus norvegicus [44]): 24%
T/C (MDA-MB-231 [36]): 38%
